# Laboratory results reported in PubChem BioAssay AID588687 (Southern Research Specialized Biocontainment Screening …, 2011).
# Unmarked numbers belong to inactive results.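 The calls were made as follows: active = inhibition of 30% or more at any tested concentration; inactive = the rest.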
# Tested on: M18 aspartyl aminopeptidase (Plasmodium falciparum 3D7)
# Test: P. falciparum M18 aminopeptidase activity inhibition – biochemical, QFRET fluorogenic substrate, counter-screen for PfM1 aminopeptidase inhibitor project, dose response (AID 588687)
# Conditions: recombinant PfM18AAP, H-Glu-NHMec fluorogenic cleavage; series mostly up to 100 µM; inhibition: at the top concentration
# Summary of the method: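 Assay system – recombinant P. falciparum PFM18AAP enzyme · Medium – pH 7.5 Tris-HCl plus 2 mM CoCl2 · Also added – 0.1 mM H-Glu-NHMec substrate · Schedule – enzyme reaction with compounds 90 min at room temperature · Measured by – fluorescence of released leaving group, excitation 370 nm, emission 460 nm · Read-out – % inhibition of enzyme activity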
row,Structure (SMILES),inhibition [%]
1,CC[C@H](C)[C@H](NC(=O)c1ccc([N+](=O)[O-])cc1)C(=O)NCc1ccccc1,-13.2
2,COc1ccc(-c2ccc(S(=O)(=O)N3CCC(C(=O)NCc4ccc5c(c4)OCO5)CC3)s2)cc1,-48
3,CC[C@H](C)[C@H](NS(=O)(=O)c1ccc(Br)s1)C(=O)O,-0.95
4,COc1cccc(-c2ccc(S(=O)(=O)N3CCC(C(=O)NCc4ccc5c(c4)OCO5)CC3)s2)c1,7.54
5,O=C(NCc1ccc2c(c1)OCO2)C1CCN(S(=O)(=O)c2ccc(-c3cncc4ccccc34)s2)CC1,-43.4
6,O=C(NCc1ccc2c(c1)OCO2)C1CCN(S(=O)(=O)c2ccc(-c3ccccc3)s2)CC1,8.21
7,CC[C@H](C)[C@H](NC(=O)c1ccc(C(C)(C)C)cc1)C(=O)NCc1ccc(C(F)(F)F)cc1,-25.8
8,CC(=O)Nc1cccc(-c2ccc(S(=O)(=O)N3CCC(C(=O)NCc4ccc5c(c4)OCO5)CC3)s2)c1,17
9,CN(C)c1ccc(CNC(=O)C2CCN(S(=O)(=O)c3ccc(Br)s3)CC2)cc1,19.9
10,CC(C)(C)c1ccc(-c2ccc(S(=O)(=O)N3CCC(C(=O)NCc4ccc5c(c4)OCO5)CC3)s2)cc1,-8.7
11,CC[C@H](C)[C@H](NS(=O)(=O)c1ccc(Br)s1)C(=O)NCc1ccc(C(F)(F)F)cc1,-0.4
12,O=C(NCc1ccc2c(c1)OCO2)C1CCN(S(=O)(=O)c2ccc(-c3ccc(F)cc3)s2)CC1,16.3
13,CC[C@H](C)[C@H](NC(=O)c1ccc([N+](=O)[O-])cc1)C(=O)NCc1ccc(F)cc1,-5.15
14,CC[C@H](C)[C@H](NS(=O)(=O)c1ccc(Br)s1)C(=O)NCc1ccc(F)cc1,15.1
15,O=C(NCc1ccc2c(c1)OCO2)C1CCN(S(=O)(=O)c2ccc(-c3cccc(F)c3)s2)CC1,-10.5
16,CC[C@H](C)[C@H](NS(=O)(=O)c1cccs1)C(=O)NCc1ccc(F)cc1,-3.85
17,CC[C@H](C)[C@H](NC(=O)c1ccc([N+](=O)[O-])cc1)C(=O)NCc1ccc(C(F)(F)F)cc1,-4.11
